# This is one part of a sample in which hits are shown more often than they occur.
# CHOP inhibitor: inhibitors of CHOP promoter induction, primary screen, cell-based, unfolded protein response, luciferase reporter; CHO-K1 CHOP-promoter luciferase, tunicamycin-induced, 15-18 h; inhibition, % at 10 µM; 3.8% of 220,000 active;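 active = compounds that reduced the stress-induced luciferase reporter signal by more than about 70% of percent inhibition, limit read from the data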;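 note: 0% = tunicamycin plus vehicle and 100% = wells without tunicamycin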
# UPR CHOP act: activators of apoptotic CHOP UPR arm, primary screen, cell-based, CHO-CHOP luciferase reporter, luminescence, uHTS | 0.34% of 330,000 active | UPR activation; percent of tunicamycin response over DMSO baseline | AID 449763, 2010 | activation, % at 10 µM;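 active = at 10 µM dose, activation of 40% or more, normalized to positive control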;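 note: 100% = tunicamycin at 10 µg/mL and 0% = DMSO alone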
#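 Test system: CHO CHOP reporter cells. Input: 500 CHO-CHOP cells per well. Medium: F12 with 10% FBS. Technique: luciferase luminescence. Measure: percent activation relative to tunicamycin control. Dosing: 10 µM compound, 0.5% DMSO. Timing: 16-18 h cell attachment, then 6 h compound exposure, 37 °C.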
# XBP1 UPR activ: activators of adaptive XBP1 UPR arm, primary screen, cell-based, CHO-XBP1 luciferase reporter, luminescence, uHTS. AID 463104, 2010. 0.33% of 330,000 active. IRE1-XBP1 UPR activation; percent of tunicamycin response, DMSO as zero. activation, % at 20 µM;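 active = versus positive control, 20 µM dose yields 30% or more activation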;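 note: 100% = tunicamycin at 10 µg/mL and 0% = DMSO only wells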
#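 assay system = CHO-XBP1 luciferase reporter cells | amount = 1000 cells/well | buffer or medium = F12 plus 10% FBS | compound dosing = single point, 20 µM final compound, 1% DMSO | incubation = 16-18 h cell attachment at 37 °C, then 6 h compound exposure | detection = Steady-Glo luminescence read | controls = tunicamycin 10 µg/mL and vehicle-only wells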
# PvdQ inh: P. aeruginosa PvdQ acylase inhibitors, primary screen, biochemical, fluorescence, plate reader and imaging, single point; PvdQ acylase [Pseudomonas aeruginosa LESB58]; purified PvdQ acylase; inhibition, % at 10 µM; 0.063% of 340,000 active; in the data active = inhibition above about 30%, passing the limit was not always enough;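 note: 0% = vehicle neutral wells and 100% = reference inhibitor wells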
# The depositor's hits bear a star; · = no result given.
SMILES,CHOP inhibitor,UPR CHOP act,XBP1 UPR activ,PvdQ inh
Cc1ccc(NS(=O)(=O)c2c(C)[nH]c(C)c2C(=O)N2CCCCC2)c(Cl)c1,·,0,3,-10
COc1ccc2sc3ccccc3c(=O)c2c1,51,3,3,7
Cc1nc2ccccc2c2oc(C(=O)NCC3COc4ccccc4O3)cc12 (stereo not given),73*,-1,0,-16
O=C(O)c1ccc(Oc2ccc(C(F)(F)F)cn2)cc1,4,0,-2,-17
O=C(Cc1ccccc1)NC(=S)Nc1cc(C(F)(F)F)ccc1Cl,95*,-1,-2,-2
CCOc1ccc2nc(NC(=O)CSc3nc4cccnc4n3C)sc2c1,77*,0,-1,-10
O=C(COC(=O)c1cc(-c2ccc(Cl)s2)nc2ccccc12)NCc1ccco1,81*,1,-4,-14
Nc1cc(=O)[nH]c(SCC(=O)N2N=C(c3ccc4ccccc4c3)CC2c2ccccc2)n1 (stereo not given),86*,0,-1,-3
COc1ccc2[nH]c(=O)c(CN(Cc3nnnn3Cc3ccco3)C3CCCCC3)cc2c1,3,-2,-5,1
COc1ccccc1C(=O)NC(=S)/C=C1/N(C)c2ccccc2C1(C)C,73*,5,1,5
Cc1ccc(C)c(SCC(=O)OC/C(O)=C(\C#N)c2nc3ccccc3[nH]2)c1,95*,·,·,9
N=c1c2c(-c3ccccc3)c(-c3ccccc3)n(Cc3ccco3)c2ncn1Cc1ccccc1,85*,35,28,-8
CCCCN(CC)c1nc(N)c2c(N)nc(OCC)cc2c1C#N,95*,0,4,-5
Cc1cc2ncn(C(=O)c3c(-c4c(Cl)cccc4Cl)noc3C)c2cc1C,74*,-3,-2,-13
COc1ccc(Nc2nc(N)c([N+](=O)[O-])c(NCCO)n2)cc1,1,-1,6,·
Clc1cccc(CN2CCCCCC2)c1Cl,·,1,-5,-6
COc1ccc(C)cc1NCC(=O)Nc1ccc(C(C)(C)C)cc1,70*,1,4,22
Cc1cccc(OCC(O)Cn2c(-n3nc(C)cc3C)nc3c2c(=O)[nH]c(=O)n3C)c1 (stereo not given),73*,1,-2,-19
O=C(CSc1ccccn1)Nc1cccc(S(=O)(=O)N2CCCC2)c1,·,1,0,8
Cc1cccc(N/C(N)=N/c2nc(CSc3ccc(Cl)cc3)cc(=O)[nH]2)c1,-3,17,38*,·
COCCn1c(SCC(=O)Nc2ccc(OC)cc2)nc2c(oc3ccccc32)c1=O,48,3,21,·
Cc1ccc(OCC(=O)Nc2ccc3c4c(cccc24)CC3)c(C)c1,82*,1,7,14
CC(C)c1ccc(N(C(=O)c2ccc3c(c2)OCO3)C2C=CS(=O)(=O)C2)cc1 (stereo not given),·,-1,-1,-5
COC(=O)c1c(NC(=O)CC2Nc3cc(C)c(C)cc3NC2=O)sc(C)c1C (stereo not given),21,2,1,-6
O=C1/C(=C/c2cccc([N+](=O)[O-])c2)Oc2cc(O)ccc21,·,2,3,41*
SMILES,CHOP inhibitor,UPR CHOP act,XBP1 UPR activ,PvdQ inh
O=Nc1c(O)n(Cc2cccc(Cl)c2)c2ccccc12,73*,0,2,-50
CCOC(=O)Cc1csc(NC(=O)c2c(O)c3ccccc3n(CC(C)C)c2=O)n1,85*,16,4,-7
Cc1ccc(-c2nnc(N3CCCCCC3)c3ccccc23)cc1,·,11,7,9
COc1ccc(C2(CNC(=O)/C=C\c3ccco3)CCCC2)cc1OC,-29,0,0,-13
COC(=O)c1c([N+](=O)[O-])c(OC)c(OC)c(OC)c1[N+](=O)[O-],-21,-2,-2,5
Cc1cccc(C(=O)Nc2ccccc2SCC(=O)Nc2ccc(C)c(Cl)c2)c1,73*,0,-3,2
Cc1ccc(NCCC(=O)c2cccs2)cc1C,5,5,0,10
CCOC(=O)C1=C(C)NC2=C(C(=O)CCC2)C1c1cccnc1 (stereo not given),5,1,-2,-2
COc1ccc(NC(=O)CSc2ncccc2C(=O)OC(C)C)cc1OC,71*,3,1,9

# High-throughput results deposited in PubChem by several laboratories.
